Assay results from ChEMBL document CHEMBL5376013, “Design, synthesis and biological evaluation of novel morpholinopyrimidine-5-carbonitrile derivatives as dual PI3K/mTOR inhibitors” (RSC Med Chem, 2024).

What was measured:
Format in all cases: functional
Details in all cases: read-out: GI
[1] = test system: NCI-H522; assay: Antitumor activity against human NCI-H522 cells assessed as growth inhibition at 10 uM relative to control
How it was run: (§1)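 After drug addition, plates were incubated 48 h at 37 °C under 5% CO2. Adherent cells were fixed with cold TCA (10% final, 60 min, 4 °C) and suspension cells with 16% final TCA. Staining used 0.4% SRB in 1% acetic acid, solubilized in 10 mM trizma, read at A515. Percent growth was calculated from time-zero, control and treated absorbances.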

[2] = test system: SNB-19; assay: Antitumor activity against human SNB-19 cells assessed as growth inhibition at 10 uM relative to control
How it was run: (§2)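 Drug exposure 48 h at 37 °C, 5% CO2. Adherent cells fixed with cold TCA (10% final), suspension cells with TCA (16% final). Stained with 0.4% SRB in 1% acetic acid, dissolved in 10 mM Tris, A515. Growth relative to time-zero and untreated control.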

[3] = test system: HOP-62; assay: Antitumor activity against human HOP-62 cells assessed as growth inhibition at 10 uM relative to control; how it was run: as §1
[4] = test system: SW-620; assay: Antitumor activity against human SW-620 cells assessed as growth inhibition at 10 uM relative to control; how it was run: as §2
[5] = test system: COLO 205; assay: Antitumor activity against human COLO 205 cells assessed as growth inhibition at 10 uM relative to control; how it was run: as §1
[6] = test system: DU-145; assay: Antitumor activity against human DU-145 cells assessed as growth inhibition at 10 uM relative to control; how it was run: as §1
[7] = test system: SK-MEL-2; assay: Antitumor activity against human SK-MEL-2 cells assessed as growth inhibition at 10 uM relative to control; how it was run: as §1
[8] = test system: MCF7; assay: Antitumor activity against human MCF7 cells assessed as growth inhibition at 10 uM relative to control; how it was run: as §1
[9] = test system: HCT-116; assay: Antitumor activity against human HCT-116 cells assessed as growth inhibition at 10 uM relative to control; how it was run: as §1
[10] = test system: SK-OV-3; assay: Antitumor activity against human SK-OV-3 cells assessed as growth inhibition at 10 uM relative to control; how it was run: as §2
[11] = test system: SK-MEL-28; assay: Antitumor activity against human SK-MEL-28 cells assessed as growth inhibition at 10 uM relative to control; how it was run: as §2
[12] = test system: K562; assay: Antitumor activity against human K562 cells assessed as growth inhibition at 10 uM relative to control; how it was run: as §1
[13] = test system: UACC-257; assay: Antitumor activity against human UACC-257 cells assessed as growth inhibition at 10 uM relative to control; how it was run: as §2
[14] = test system: MDA-MB-468; assay: Antitumor activity against human MDA-MB-468 cells assessed as growth inhibition at 10 uM relative to control; how it was run: as §1
[15] = test system: CAKI-1; assay: Antitumor activity against human CAKI-1 cells assessed as growth inhibition at 10 uM relative to control; how it was run: as §1
[16] = test system: T47D; assay: Antitumor activity against human T47D cells assessed as growth inhibition at 10 uM relative to control; how it was run: as §2
[17] = test system: ACHN; assay: Antitumor activity against human ACHN cells assessed as growth inhibition at 10 uM relative to control; how it was run: as §1
[18] = test system: OVCAR-4; assay: Antitumor activity against human OVCAR-4 cells assessed as growth inhibition at 10 uM relative to control; how it was run: as §1
[19] = test system: U-251; assay: Antitumor activity against human U-251 cells assessed as growth inhibition at 10 uM relative to control; how it was run: as §2
[20] = test system: NCI/ADR-RES; assay: Antitumor activity against human NCI-ADR-RES cells assessed as growth inhibition at 10 uM relative to control; how it was run: as §1
[21] = test system: KM12; assay: Antitumor activity against human KM12 cells assessed as growth inhibition at 10 uM relative to control; how it was run: as §1
[22] = test system: LOX IMVI; assay: Antitumor activity against human LOX IMVI cells assessed as growth inhibition at 10 uM relative to control; how it was run: as §1
[23] = test system: SNB-75; assay: Antitumor activity against human SNB-75 cells assessed as growth inhibition at 10 uM relative to control; how it was run: as §2
[24] = test system: SF-539; assay: Antitumor activity against human SF-539 cells assessed as growth inhibition at 10 uM relative to control; how it was run: as §1
[25] = test system: SF-268; assay: Antitumor activity against human SF-268 cells assessed as growth inhibition at 10 uM relative to control; how it was run: as §1
[26] = test system: NCI-H23; assay: Antitumor activity against human NCI-H23 cells assessed as growth inhibition at 10 uM relative to control; how it was run: as §1
[27] = test system: UACC-62; assay: Antitumor activity against human UACC-62 cells assessed as growth inhibition at 10 uM relative to control; how it was run: as §2
[28] = test system: MDA-MB-231; assay: Antitumor activity against human MDA-MB-231 cells assessed as growth inhibition at 10 uM relative to control; how it was run: as §1
[29] = test system: UO-31; assay: Antitumor activity against human UO-31 cells assessed as growth inhibition at 10 uM relative to control; how it was run: as §2
[30] = test system: SK-MEL-5; assay: Antitumor activity against human SK-MEL-5 cells assessed as growth inhibition at 10 uM relative to control; how it was run: as §2
[31] = test system: PC-3; assay: Antitumor activity against human PC-3 cells assessed as growth inhibition at 10 uM relative to control; how it was run: as §1
[32] = test system: 786-0; assay: Antitumor activity against human 786-0 cells assessed as growth inhibition at 10 uM relative to control; how it was run: as §1
[33] = test system: A549; assay: Antitumor activity against human A549 cells assessed as growth inhibition at 10 uM relative to control; how it was run: as §1
[34] = test system: CCRF-CEM; assay: Antitumor activity against human CCRF-CEM cells assessed as growth inhibition at 10 uM relative to control; how it was run: as §1
[35] = test system: RPMI-8226; assay: Antitumor activity against human RPMI-8226 cells assessed as growth inhibition at 10 uM relative to control; how it was run: as §1
[36] = test system: OVCAR-3; assay: Antitumor activity against human OVCAR-3 cells assessed as growth inhibition at 10 uM relative to control; how it was run: as §1
[37] = test system: RXF 393; assay: Antitumor activity against human RXF 393 cells assessed as growth inhibition at 10 uM relative to control; how it was run: as §1
[38] = test system: Malme-3M; assay: Antitumor activity against human Malme-3M cells assessed as growth inhibition at 10 uM relative to control; how it was run: as §1
[39] = test system: HOP-92; assay: Antitumor activity against human HOP-92 cells assessed as growth inhibition at 10 uM relative to control; how it was run: as §1
[40] = test system: HT-29; assay: Antitumor activity against human HT-29 cells assessed as growth inhibition at 10 uM relative to control; how it was run: as §1
[41] = test system: HCT-15; assay: Antitumor activity against human HCT-15 cells assessed as growth inhibition at 10 uM relative to control; how it was run: as §1
[42] = test system: NCI-H226; assay: Antitumor activity against human NCI-H226 cells assessed as growth inhibition at 10 uM relative to control; how it was run: as §1
[43] = test system: MOLT-4; assay: Antitumor activity against human MOLT-4 cells assessed as growth inhibition at 10 uM relative to control; how it was run: as §1
[44] = test system: BT-549; assay: Antitumor activity against human BT-549 cells assessed as growth inhibition at 10 uM relative to control; how it was run: as §1
[45] = test system: SN12C; assay: Antitumor activity against human SN12C cells assessed as growth inhibition at 10 uM relative to control; how it was run: as §2
[46] = test system: SR; assay: Antitumor activity against human SR cells assessed as growth inhibition at 10 uM relative to control; how it was run: as §2

Structure (SMILES): N#Cc1c(-c2ccc(Cl)cc2)nc(N/N=C/c2ccco2)nc1N1CCOCC1
- inhibition of growth at 10 µM [1]: 37.7%
- inhibition of growth at 10 µM [2]: 20%
- inhibition of growth at 10 µM [3]: 33.6%
- inhibition of growth at 10 µM [4]: 17.8%
- inhibition of growth at 10 µM [5]: 24.8%
- inhibition of growth at 10 µM [6]: 14.6%
- inhibition of growth at 10 µM [7]: 17.7%
- inhibition of growth at 10 µM [8]: < 73.8%
- inhibition of growth at 10 µM [9]: 23.9%
- inhibition of growth at 10 µM [10]: 50.6%
- inhibition of growth at 10 µM [11]: 34.1%
- inhibition of growth at 10 µM [12]: < 1%
- inhibition of growth at 10 µM [13]: < 1%
- inhibition of growth at 10 µM [14]: 69.1%
- inhibition of growth at 10 µM [15]: < 1%
- inhibition of growth at 10 µM [16]: 76.8%
- inhibition of growth at 10 µM [17]: 23.3%
- inhibition of growth at 10 µM [18]: 54.4%
- inhibition of growth at 10 µM [19]: < 1%
- inhibition of growth at 10 µM [20]: 24.2%
- inhibition of growth at 10 µM [21]: < 1%
- inhibition of growth at 10 µM [22]: 21.3%
- inhibition of growth at 10 µM [23]: 89.7%
- inhibition of growth at 10 µM [24]: 24.7%
- inhibition of growth at 10 µM [25]: 25.5%
- inhibition of growth at 10 µM [26]: 29.2%
- inhibition of growth at 10 µM [27]: 41.8%
- inhibition of growth at 10 µM [28]: 25.5%
- inhibition of growth at 10 µM [29]: 72.9%
- inhibition of growth at 10 µM [30]: 19.1%
- inhibition of growth at 10 µM [31]: 31.7%
- inhibition of growth at 10 µM [32]: 25.9%
- inhibition of growth at 10 µM [33]: 21.1%
- inhibition of growth at 10 µM [34]: 11.3%
- inhibition of growth at 10 µM [35]: 33.5%
- inhibition of growth at 10 µM [36]: 33.4%
- inhibition of growth at 10 µM [37]: < 1%
- inhibition of growth at 10 µM [38]: 57.6%
- inhibition of growth at 10 µM [39]: 59.4%
- inhibition of growth at 10 µM [40]: 13%
- inhibition of growth at 10 µM [41]: 19.7%
- inhibition of growth at 10 µM [42]: 59.4%
- inhibition of growth at 10 µM [43]: 17%
- inhibition of growth at 10 µM [44]: 41.5%
- inhibition of growth at 10 µM [45]: 17.9%
- inhibition of growth at 10 µM [46]: < 1%
